According to ChEMBL document CHEMBL2069278, “Novel substituted benzothiophene and thienothiophene carboxanilides and quinolones: synthesis, photochemical synthesis, DNA-binding properties, antitumor evaluation and 3D-derived QSAR analysis” (J Med Chem, 2012):
Activity calls are given as the source filed them. No cut-off for these calls is given here.

Key:
SW-620 = assay: Cytotoxicity against human SW620 cells after 72 hrs by MTT assay; type: functional, cell-based; conditions: SW-620, 72 h
In short: (§1)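 Cells seeded on day 0 at 1 × 10^4 to 3 × 10^4 cells/mL (adherent lines in DMEM, MOLT-4 in suspension in RPMI, 10% FBS, 37 °C, 5% CO2); 10-fold dilutions 10−8–10−4 M for 72 h; MTT, OD 570 nm; percentage growth versus time-zero and control; IC50 by linear regression; quadruplicate, at least two experiments.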

Nucleic Acid [1] = assay: Binding affinity to calf thymus DNA assessed as change in melting temperature at drug/base pair ratio of 0.25 by UV-visible spectrophotometric analysis; type: nucleic-acid assay; conditions: Bos taurus
In short: (§2)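 Melting: 20 μM CT-DNA or poly(dAdT)2 alone or with compound (drug/base pair ratio 0.01−0.5) in BPE buffer (6 mM Na2HPO4, 2 mM NaH2PO4, 1 mM EDTA, pH 7.1); A260 read each minute from 20 to 100 °C at 1 °C/min; Tm from midpoint of hyperchromic transition (first-derivative plots); ΔTm = Tm[drug+DNA] − Tm[DNA alone].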

HCT-116 [2] = assay: Induction of cell cycle arrest in human HCT116 cells assessed as accumulation at G1 phase at 1 to 5 uM by propidium iodide based flow cytometry; type: functional; conditions: TDE = time-dependent effect
In short: (§3)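 HCT116 cells (2 × 10^5 per well) treated after 24 h with 1 or 5 μM for 24 and 48 h; floating and attached cells pooled, fixed in 70% ethanol, stained with 50 μg/mL propidium iodide plus RNase A; 20 000 events by flow cytometry; phase percentages from DNA histograms; duplicate, repeated at least twice.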

HCT-116 [3] = assay: Cytotoxicity against human HCT116 cells after 72 hrs by MTT assay; type: functional, cell-based; conditions: HCT-116, 72 h; in short: as §1
HCT-116 [4] = assay: Induction of cell cycle arrest in human HCT116 cells assessed as accumulation at G2/M phase after 24 to 48 hrs by propidium iodide based flow cytometry; type: functional; in short: as §3
MOLT-4 = assay: Cytotoxicity against human MOLT4 cells after 72 hrs by MTT assay; type: functional, cell-based; conditions: MOLT-4, 72 h; in short: as §1
Nucleic Acid [5] = assay: Binding affinity to radiolabeled Pvu2 DNA after 15 mins by Dnase1 footprinting assay; type: nucleic-acid assay
In short: (§4)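 265 bp EcoRI/PvuII pBluescript fragment, 3′-end labeled with α-[32P]dATP by Klenow. Compounds at increasing concentrations pre-equilibrated with DNA 15 min at 37 °C, then DNase I (final 0.002 unit/mL) in 20 mM NaCl, 2 mM MgCl2, 2 mM MnCl2, pH 7.3, 4 min digestion; products resolved on denaturing 8% polyacrylamide/8 M urea gel, G-track for base positions.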

Nucleic Acid [6] = assay: Binding affinity to calf thymus DNA assessed as change in melting temperature at drug/base pair ratio of 0.025 by UV-visible spectrophotometric analysis; type: nucleic-acid assay; conditions: Bos taurus; in short: as §2
HCT-116 [7] = assay: Induction of cell cycle arrest in human HCT116 cells assessed as accumulation at G2/M phase at 1 to 5 uM by propidium iodide based flow cytometry; type: functional; conditions: TDE = time-dependent effect; in short: as §3
[8] = target: T1, DNA topoisomerase 1 (Homo sapiens) (UniProt P11387); assay: Inhibition of human topoisomerase 1-mediated DNA cleavage at 10 uM incubated for 45 mins followed by enzyme addition measured after 30 mins by agarose gel electrophoresis
T1 sequence (whole entry): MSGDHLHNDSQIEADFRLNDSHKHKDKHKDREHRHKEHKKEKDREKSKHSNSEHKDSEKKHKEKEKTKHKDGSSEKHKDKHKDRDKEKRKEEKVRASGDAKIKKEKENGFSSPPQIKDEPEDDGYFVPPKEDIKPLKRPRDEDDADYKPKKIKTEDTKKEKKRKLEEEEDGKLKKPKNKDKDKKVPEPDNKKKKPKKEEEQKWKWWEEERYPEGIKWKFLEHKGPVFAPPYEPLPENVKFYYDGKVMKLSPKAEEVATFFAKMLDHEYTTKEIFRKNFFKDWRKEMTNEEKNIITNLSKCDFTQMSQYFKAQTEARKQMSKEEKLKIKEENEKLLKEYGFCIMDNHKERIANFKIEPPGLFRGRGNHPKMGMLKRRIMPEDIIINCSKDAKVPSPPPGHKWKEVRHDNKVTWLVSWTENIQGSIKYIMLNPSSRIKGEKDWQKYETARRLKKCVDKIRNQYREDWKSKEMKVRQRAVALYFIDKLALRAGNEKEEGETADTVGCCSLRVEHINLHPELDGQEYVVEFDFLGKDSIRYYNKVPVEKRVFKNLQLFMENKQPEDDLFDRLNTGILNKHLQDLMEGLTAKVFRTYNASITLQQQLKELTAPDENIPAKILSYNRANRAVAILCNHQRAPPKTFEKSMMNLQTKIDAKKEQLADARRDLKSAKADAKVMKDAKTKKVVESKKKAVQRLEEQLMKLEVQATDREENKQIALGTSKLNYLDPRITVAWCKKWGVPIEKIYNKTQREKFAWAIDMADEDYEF
In short: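 Topo I cleavage run like the relaxation assay (pUC19, 4 units human topoisomerase I, 37 °C, 45 min; SDS/proteinase K stop), but samples run on 1% agarose gel containing ethidium bromide; camptothecin 20 μM as poisoning control.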

Nucleic Acid [9] = assay: Binding affinity to Poly (dAdT)2 DNA assessed as change in melting temperature at drug/base pair ratio of 0.01 by UV-visible spectrophotometric analysis; type: nucleic-acid assay; in short: as §2
NCI-H460 = assay: Cytotoxicity against human H460 cells after 72 hrs by MTT assay; type: functional, cell-based; conditions: NCI-H460, 72 h; in short: as §1
Nucleic Acid [10] = assay: Binding affinity to AT rich site of Pvu2 DNA by densitometric analysis; type: nucleic-acid assay; in short: as §4
Nucleic Acid [11] = assay: Binding affinity to Poly (dAdT)2 DNA assessed as DNA intercalation at 20 uM by circular dichroism spectra analysis; type: nucleic-acid assay
In short: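 CD: compound titrated against poly(dAdT)2, or poly(dAdT)2 titrated with compound from 1 to 200 μM, in BPE buffer (pH 7.1); spectra from 480 to 230 nm in 10 mm quartz cell at 20 °C; peak position and intensity followed.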

Nucleic Acid [12] = assay: Binding affinity to calf thymus DNA assessed as DNA intercalation at 50 uM by circular dichroism spectra analysis; type: nucleic-acid assay; conditions: Bos taurus
In short: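 CD: 50 μM compound with 200 μM CT-DNA in BPE buffer, alone or plus 10 or 100 mM NaCl; spectra 480–230 nm, 10 mm quartz cell, 20 °C; compound without DNA as control for intrinsic CD.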

Nucleic Acid [13] = assay: Binding affinity to Poly (dAdT)2 DNA assessed as change in melting temperature at drug/base pair ratio of 0.1 by UV-visible spectrophotometric analysis; type: nucleic-acid assay; in short: as §2
Nucleic Acid [14] = assay: Binding affinity to calf thymus DNA assessed as change in melting temperature at drug/base pair ratio of 0.01 by UV-visible spectrophotometric analysis; type: nucleic-acid assay; conditions: Bos taurus; in short: as §2
[15] = target: DNA topoisomerase 2-alpha (Homo sapiens) (UniProt P11388); assay: Inhibition of human topoisomerase 2-mediated DNA cleavage at 50 uM incubated for 45 mins followed by enzyme addition measured after 30 mins by agarose gel electrophoresis
Sequence of DNA topoisomerase 2-alpha (Homo sapiens) (P11388 whole entry): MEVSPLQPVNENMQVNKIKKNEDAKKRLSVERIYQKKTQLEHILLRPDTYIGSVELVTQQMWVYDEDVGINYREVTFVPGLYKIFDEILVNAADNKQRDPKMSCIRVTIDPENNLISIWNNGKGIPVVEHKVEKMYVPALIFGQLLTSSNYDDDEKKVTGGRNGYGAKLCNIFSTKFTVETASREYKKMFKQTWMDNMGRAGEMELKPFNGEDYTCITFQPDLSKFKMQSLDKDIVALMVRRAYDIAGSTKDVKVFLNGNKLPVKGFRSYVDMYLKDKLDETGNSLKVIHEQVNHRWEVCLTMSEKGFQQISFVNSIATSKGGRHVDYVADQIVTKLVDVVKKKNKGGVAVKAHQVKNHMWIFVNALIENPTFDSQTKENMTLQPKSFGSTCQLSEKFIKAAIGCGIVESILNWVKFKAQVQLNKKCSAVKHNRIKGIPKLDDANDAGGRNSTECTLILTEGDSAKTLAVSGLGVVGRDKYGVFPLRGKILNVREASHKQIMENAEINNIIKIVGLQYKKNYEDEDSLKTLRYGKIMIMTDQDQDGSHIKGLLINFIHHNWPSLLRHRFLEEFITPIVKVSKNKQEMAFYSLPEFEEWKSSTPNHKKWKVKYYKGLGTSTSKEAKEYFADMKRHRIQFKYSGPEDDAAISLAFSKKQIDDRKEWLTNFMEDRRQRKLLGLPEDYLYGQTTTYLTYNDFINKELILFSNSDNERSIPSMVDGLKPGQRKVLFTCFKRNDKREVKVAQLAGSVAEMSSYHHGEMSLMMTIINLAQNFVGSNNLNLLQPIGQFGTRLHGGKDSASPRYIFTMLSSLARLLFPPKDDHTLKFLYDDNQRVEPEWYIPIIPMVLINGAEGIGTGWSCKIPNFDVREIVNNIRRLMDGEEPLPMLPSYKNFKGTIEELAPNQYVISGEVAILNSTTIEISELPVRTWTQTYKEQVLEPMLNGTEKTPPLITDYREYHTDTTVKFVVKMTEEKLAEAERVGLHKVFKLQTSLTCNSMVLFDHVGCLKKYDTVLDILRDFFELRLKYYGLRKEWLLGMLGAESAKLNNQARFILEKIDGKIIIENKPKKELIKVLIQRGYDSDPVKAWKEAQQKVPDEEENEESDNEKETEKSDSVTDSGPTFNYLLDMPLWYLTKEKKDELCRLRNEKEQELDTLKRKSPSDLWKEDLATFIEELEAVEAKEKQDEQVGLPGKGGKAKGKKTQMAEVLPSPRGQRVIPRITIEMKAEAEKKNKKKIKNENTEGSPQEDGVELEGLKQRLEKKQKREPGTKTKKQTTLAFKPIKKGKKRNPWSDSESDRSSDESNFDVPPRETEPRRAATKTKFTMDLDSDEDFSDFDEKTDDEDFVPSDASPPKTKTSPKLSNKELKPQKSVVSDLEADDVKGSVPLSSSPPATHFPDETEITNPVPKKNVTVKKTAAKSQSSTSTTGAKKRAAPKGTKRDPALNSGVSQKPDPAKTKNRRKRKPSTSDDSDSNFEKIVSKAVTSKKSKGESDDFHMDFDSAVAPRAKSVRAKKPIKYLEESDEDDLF
In short: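 Compounds (50 μM) incubated with 350 ng supercoiled pUC19 before topoisomerase II addition; gel quantified for percentage poisoning normalized to etoposide at the same concentration.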

MCF7 = assay: Cytotoxicity against human MCF7 cells after 72 hrs by MTT assay; type: functional, cell-based; conditions: MCF7, 72 h; in short: as §1
Nucleic Acid [16] = assay: Binding affinity to Poly (dAdT)2 DNA assessed as change in melting temperature at drug/base pair ratio of 0.025 by UV-visible spectrophotometric analysis; type: nucleic-acid assay; in short: as §2
[17] = target: T1, DNA topoisomerase 1 (Homo sapiens); assay: Inhibition of human topoisomerase 1-mediated supercoiled pUC19 plasmid DNA relaxation at 10 uM incubated for 45 mins followed by enzyme addition measured after 30 mins by agarose gel electrophoresis
In short: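 Graded compound concentrations preincubated with supercoiled pUC19, then 4 units human topoisomerase I, 37 °C for 45 min in relaxation buffer; stopped with 0.25% SDS and 250 μg/mL proteinase K, 30 min at 50 °C; 1% agarose gel without ethidium bromide, 2 h at 120 V in TBE, then stained with ethidium bromide.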

Nucleic Acid [18] = assay: Binding affinity to calf thymus DNA assessed as change in melting temperature at drug/base pair ratio of 0.5 by UV-visible spectrophotometric analysis; type: nucleic-acid assay; conditions: Bos taurus; in short: as §2
Nucleic Acid [19] = assay: Binding affinity to calf thymus DNA assessed as change in melting temperature at drug/base pair ratio of 0.1 by UV-visible spectrophotometric analysis; type: nucleic-acid assay; conditions: Bos taurus; in short: as §2
Nucleic Acid [20] = assay: Binding affinity to Poly (dAdT)2 DNA assessed as change in melting temperature at drug/base pair ratio of 0.25 by UV-visible spectrophotometric analysis; type: nucleic-acid assay; in short: as §2
HCT-116 [21] = assay: Induction of cell cycle arrest in human HCT116 cells assessed as accumulation at G1 phase after 24 to 48 hrs by propidium iodide based flow cytometry; type: functional; in short: as §3
Nucleic Acid [22] = assay: Binding affinity to Poly (dAdT)2 DNA assessed as change in melting temperature at drug/base pair ratio of 0.05 by UV-visible spectrophotometric analysis; type: nucleic-acid assay; in short: as §2
HCT-116 [23] = assay: Induction of cell cycle arrest in human HCT116 cells assessed as accumulation at G1 phase at 5 uM after 24 to 48 hrs by propidium iodide based flow cytometry; type: functional; in short: as §3

O=C(Nc1ccc(C2=NCCN2)cc1)c1sc2cc(C3=NCCN3)ccc2c1Cl
IC50 (SW-620): 1400 nM
ΔTm (Nucleic Acid [1]): 23.9 °C
Activity (HCT-116 [2]): tde
IC50 (HCT-116 [3]): 1700 nM
Activity (HCT-116 [4]): Dose-dependent effect
IC50 (MOLT-4): 1900 nM
Activity (Nucleic Acid [5]): Active
ΔTm (Nucleic Acid [6]): 2 °C
Activity (HCT-116 [7]): tde
inhibition [8]: Active
ΔTm (Nucleic Acid [9]): 1 °C
IC50 (NCI-H460): 2600 nM
Activity (Nucleic Acid [10]): Active
Activity (Nucleic Acid [11]): Active
Activity (Nucleic Acid [12]): Active
ΔTm (Nucleic Acid [13]): 18.6 °C
ΔTm (Nucleic Acid [14]): 1 °C
inhibition [15]: Active
IC50 (MCF7): 1500 nM
ΔTm (Nucleic Acid [16]): 2 °C
inhibition [17]: Active
ΔTm (Nucleic Acid [18]): 28.4 °C
ΔTm (Nucleic Acid [19]): 7.9 °C
ΔTm (Nucleic Acid [20]): 27.4 °C
Activity (HCT-116 [21]): Dose-dependent effect
ΔTm (Nucleic Acid [22]): 5.9 °C

O=C(Nc1ccc(C2=NCCN2)cc1)c1sc2ccccc2c1Cl
IC50 (SW-620): 1200 nM
ΔTm (Nucleic Acid [1]): 5 °C
Activity (HCT-116 [2]): tde
IC50 (HCT-116 [3]): 1800 nM
Activity (HCT-116 [4]): Dose-dependent effect
IC50 (MOLT-4): 2100 nM
Activity (Nucleic Acid [5]): Active
Activity (HCT-116 [7]): tde
Activity (HCT-116 [23]): Active
IC50 (NCI-H460): 1000 nM
Activity (Nucleic Acid [10]): inactive
Activity (Nucleic Acid [12]): inactive
inhibition [15]: Active
IC50 (MCF7): 1600 nM
inhibition [17]: Active
ΔTm (Nucleic Acid [18]): 6.8 °C
Activity (HCT-116 [21]): Dose-dependent effect
